Test results from ChEMBL document CHEMBL4270642, “Boronic ester-linked macrocyclic lipopeptides as serine protease inhibitors targeting Escherichia coli type I signal peptidase” (Eur J Med Chem, 2018).
Values after ≈ are worked out from the molar mass of the structure shown.

How the values were obtained:
[1] = target: Signal peptidase I (Escherichia coli K-12) (UniProt P00803); test: Inhibition of Escherichia coli type 1 signal peptidase lepB assessed as residual activity at 0.0024 uM preincubated for 10 mins followed by Dabcyl-VGGTATAYGAFSRPGLE-(EDANS)-OH substrate addition measured after 2 hrs by FRET based assay (reference value: 100%)
Chain of Signal peptidase I (Escherichia coli K-12) (P00803 whole entry): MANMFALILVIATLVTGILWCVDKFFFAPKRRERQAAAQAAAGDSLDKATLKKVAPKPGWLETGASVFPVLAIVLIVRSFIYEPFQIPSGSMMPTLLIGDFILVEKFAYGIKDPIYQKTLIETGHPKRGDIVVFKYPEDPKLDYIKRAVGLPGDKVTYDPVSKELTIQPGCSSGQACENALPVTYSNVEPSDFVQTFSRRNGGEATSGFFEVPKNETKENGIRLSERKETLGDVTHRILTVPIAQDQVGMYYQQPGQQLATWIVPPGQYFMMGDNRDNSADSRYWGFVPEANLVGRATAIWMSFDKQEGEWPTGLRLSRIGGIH
Summary of the method: (§1)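 EcLepB (about 50 nM estimated) preincubated 10 min with compound. Reaction started with Dabcyl/EDANS FRET peptide at 8 µM final (Km 20 µM). Fluorescence followed continuously at 535 nm, 22 °C, for 2 h. Cleavage rates plotted against inhibitor concentration; IC50 from non-linear regression of sigmoidal dose-response curves.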

Pseudomonas aeruginosa [2] = test: Antibacterial activity against efflux defective Pseudomonas aeruginosa PAO750 after 16 to 20 hrs by broth microdilution method; format: functional
Summary of the method: (§2)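 Broth microdilution in cation-adjusted Mueller-Hinton II per EUCAST/CLSI; two-fold compound series 64 down to 0.25 µg/mL final. Inoculum from fresh colonies (non-selective agar, 18-24 h, 35 ± 2 °C), adjusted to 0.5 McFarland, diluted to about 5 × 10^5 CFU/mL final. Static incubation 16-20 h at 35 ± 2 °C; MIC read visually as complete growth inhibition against medium-only wells.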

[3] = target: Signal peptidase I (Escherichia coli K-12) (UniProt P00803); test: Inhibition of Escherichia coli type 1 signal peptidase lepB assessed as residual activity at 0.1563 uM preincubated for 10 mins followed by Dabcyl-VGGTATAYGAFSRPGLE-(EDANS)-OH substrate addition measured after 2 hrs by FRET based assay (reference value: 100%); summary of the method: as §1
[4] = target: Signal peptidase I (Escherichia coli K-12) (UniProt P00803); test: Inhibition of Escherichia coli type 1 signal peptidase lepB assessed as residual activity at 2.5 uM preincubated for 10 mins followed by Dabcyl-VGGTATAYGAFSRPGLE-(EDANS)-OH substrate addition measured after 2 hrs by FRET based assay (reference value: 100%); summary of the method: as §1
Pseudomonas aeruginosa [5] = test: Antibacterial activity against Pseudomonas aeruginosa PAO1 after 16 to 20 hrs by broth microdilution method; format: functional; summary of the method: as §2
Signal peptidase I = Signal peptidase I (Escherichia coli K-12, UniProt P00803); test: Inhibition of Escherichia coli type 1 signal peptidase lepB preincubated for 10 mins followed by Dabcyl-VGGTATAYGAFSRPGLE-(EDANS)-OH substrate addition measured after 2 hrs by FRET based assay; summary of the method: as §1
Chain of Signal peptidase I (P00803 whole entry): as above

[6] = target: Signal peptidase I (Escherichia coli K-12) (UniProt P00803); test: Inhibition of Escherichia coli type 1 signal peptidase lepB assessed as residual activity at 0.0391 uM preincubated for 10 mins followed by Dabcyl-VGGTATAYGAFSRPGLE-(EDANS)-OH substrate addition measured after 2 hrs by FRET based assay (reference value: 100%); summary of the method: as §1
[7] = target: Signal peptidase I (Escherichia coli K-12) (UniProt P00803); test: Inhibition of Escherichia coli type 1 signal peptidase lepB assessed as residual activity at 0.0195 uM preincubated for 10 mins followed by Dabcyl-VGGTATAYGAFSRPGLE-(EDANS)-OH substrate addition measured after 2 hrs by FRET based assay (reference value: 100%); summary of the method: as §1
[8] = target: Signal peptidase I (Escherichia coli K-12) (UniProt P00803); test: Inhibition of Escherichia coli type 1 signal peptidase lepB assessed as residual activity at 0.0012 uM preincubated for 10 mins followed by Dabcyl-VGGTATAYGAFSRPGLE-(EDANS)-OH substrate addition measured after 2 hrs by FRET based assay (reference value: 100%); summary of the method: as §1
Escherichia coli [9] = test: Antibacterial activity against Escherichia coli ATCC 25922 after 16 to 20 hrs by broth microdilution method; format: functional; summary of the method: as §2
Klebsiella pneumoniae = test: Antibacterial activity against Klebsiella pneumoniae ATCC 13883 after 16 to 20 hrs by broth microdilution method; format: functional; summary of the method: as §2
Acinetobacter baumannii = test: Antibacterial activity against Acinetobacter baumannii ATCC 19606 after 16 to 20 hrs by broth microdilution method; format: functional; settings: ATCC 19606 = CIP 70.34 = JCM 6841; summary of the method: as §2
[10] = Hemolytic activity in human RBC at 100 uM after 45 mins by spectrophotometric method relative to control; format: ADME, cell-based, Erythrocyte; settings: red blood cells (erythrocytes), read-out: Activity
Summary of the method: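 Heparinized human blood; red cells washed three times in Tyrode buffer pH 7.4. Compound at 100 µM final with 1% DMSO and 50% RBC, shaken (250 rpm) 45 min at 37 °C. Cells pelleted (1000 × g, 10 min); supernatant haemoglobin at 540 nm. Percent lysis relative to buffer-only and 2% Triton X-100 controls.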

HepG2 = test: Cytotoxicity against human HepG2 cells after 72 hrs by FMSA; format: cell-based; settings: HepG2, 72 h
Summary of the method: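 HepG2 (ATCC) grown in EMEM with 10% FBS, pen/strep, 2 mM L-glutamine, used up to 20 passages. Seeded at 1000 cells/well, cultured overnight, then dosed acoustically from DMSO stocks. Eight two-fold dilutions in duplicate from top 64 or 32 µM; 72 h at 37 °C, 5% CO2. Fluorescein diacetate hydrolysis read at ex 485/em 530 nm; IC50 by non-linear regression.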

Escherichia coli [11] = test: Antibacterial activity against tolC deficient Escherichia coli CH3130 after 16 to 20 hrs by broth microdilution method; format: functional; summary of the method: as §2
Escherichia coli [12] = test: Antibacterial activity against Escherichia coli D22 CGSG 5163 harboring Ips mutant after 16 to 20 hrs by broth microdilution method; format: functional
Summary of the method: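 Broth microdilution in cation-adjusted Mueller-Hinton II broth, following EUCAST and CLSI guidelines. Two-fold series at final concentrations 64 down to 0.25 µg/mL, with medium-only and growth controls. Inoculum from fresh colonies (18-24 h, 35 °C ± 2 °C) adjusted to 0.5 McFarland, final ≈5 × 10^5 CFU/mL. Plates incubated unshaken 16-20 h at 35 °C ± 2 °C. MIC read visually as complete inhibition of growth.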

[13] = target: Signal peptidase I (Escherichia coli K-12) (UniProt P00803); test: Inhibition of Escherichia coli type 1 signal peptidase lepB assessed as residual activity at 0.0098 uM preincubated for 10 mins followed by Dabcyl-VGGTATAYGAFSRPGLE-(EDANS)-OH substrate addition measured after 2 hrs by FRET based assay (reference value: 100%); summary of the method: as §1
[14] = target: Signal peptidase I (Escherichia coli K-12) (UniProt P00803); test: Inhibition of Escherichia coli type 1 signal peptidase lepB assessed as residual activity at 5 uM preincubated for 10 mins followed by Dabcyl-VGGTATAYGAFSRPGLE-(EDANS)-OH substrate addition measured after 2 hrs by FRET based assay (reference value: 100%); summary of the method: as §1
[15] = target: Signal peptidase I (Escherichia coli K-12) (UniProt P00803); test: Inhibition of Escherichia coli type 1 signal peptidase lepB assessed as residual activity at 0.0049 uM preincubated for 10 mins followed by Dabcyl-VGGTATAYGAFSRPGLE-(EDANS)-OH substrate addition measured after 2 hrs by FRET based assay (reference value: 100%); summary of the method: as §1
Staphylococcus aureus = test: Antibacterial activity against Staphylococcus aureus ATCC 29213 after 16 to 20 hrs by broth microdilution method; format: functional; summary of the method: as §2
[16] = target: Signal peptidase I (Escherichia coli K-12) (UniProt P00803); test: Inhibition of Escherichia coli type 1 signal peptidase lepB assessed as residual activity at 10 uM preincubated for 10 mins followed by Dabcyl-VGGTATAYGAFSRPGLE-(EDANS)-OH substrate addition measured after 2 hrs by FRET based assay (reference value: 100%); summary of the method: as §1
[17] = target: Signal peptidase I (Escherichia coli K-12) (UniProt P00803); test: Inhibition of Escherichia coli type 1 signal peptidase lepB assessed as residual activity at 0.625 uM preincubated for 10 mins followed by Dabcyl-VGGTATAYGAFSRPGLE-(EDANS)-OH substrate addition measured after 2 hrs by FRET based assay (reference value: 100%); summary of the method: as §1
[18] = target: Signal peptidase I (Escherichia coli K-12) (UniProt P00803); test: Inhibition of Escherichia coli type 1 signal peptidase lepB assessed as residual activity at 0.3125 uM preincubated for 10 mins followed by Dabcyl-VGGTATAYGAFSRPGLE-(EDANS)-OH substrate addition measured after 2 hrs by FRET based assay (reference value: 100%); summary of the method: as §1
[19] = target: Signal peptidase I (Escherichia coli K-12) (UniProt P00803); test: Inhibition of Escherichia coli type 1 signal peptidase lepB assessed as residual activity at 0.0781 uM preincubated for 10 mins followed by Dabcyl-VGGTATAYGAFSRPGLE-(EDANS)-OH substrate addition measured after 2 hrs by FRET based assay (reference value: 100%); summary of the method: as §1
[20] = target: Signal peptidase I (Escherichia coli K-12) (UniProt P00803); test: Inhibition of Escherichia coli type 1 signal peptidase lepB assessed as residual activity at 1.25 uM preincubated for 10 mins followed by Dabcyl-VGGTATAYGAFSRPGLE-(EDANS)-OH substrate addition measured after 2 hrs by FRET based assay (reference value: 100%); summary of the method: as §1
[21] = target: Signal peptidase I (Escherichia coli K-12) (UniProt P00803); test: Inhibition of Escherichia coli type 1 signal peptidase lepB assessed as residual activity at 0.0006 uM preincubated for 10 mins followed by Dabcyl-VGGTATAYGAFSRPGLE-(EDANS)-OH substrate addition measured after 2 hrs by FRET based assay (reference value: 100%); summary of the method: as §1

SMILES | Activity [1] [%] | MIC (Pseudomonas aeruginosa [2]) [µg/mL] | Activity [3] [%] | Activity [4] [%] | MIC (Pseudomonas aeruginosa [5]) [µg/mL] | IC50 (Signal peptidase I) [nM] | Activity [6] [%] | Activity [7] [%] | Activity [8] [%] | MIC (Escherichia coli [9]) [µg/mL] | MIC (Klebsiella pneumoniae) [µg/mL] | MIC (Acinetobacter baumannii) [µg/mL] | hemolysis at 0.75 h, 100 µM [10] [%] | IC50 (HepG2) [nM] | MIC (Escherichia coli [11]) [µg/mL] | MIC (Escherichia coli [12]) [µg/mL] | Activity [13] [%] | Activity [14] [%] | Activity [15] [%] | MIC (Staphylococcus aureus) [µg/mL] | other results
CCCCCCc1ccc(-c2ccc(C(=O)N[C@@H](CCCN)C(=O)N[C@H](C(=O)N[C@@H](C)C(=O)N[C@H]3Cc4cn(nn4)CCCN4C[C@@H]5OB(O[C@@H]5C4)[C@H](C)NC3=O)[C@@H](C)O)cc2)cc1 | 86.2 | 64 (≈ 72.3 µM) | 47.3 | 28.1 | > 64 | 105 | 47.9 | 68.6 | 85.6 | 32 (≈ 36.2 µM) | 32 (≈ 36.2 µM) | 16 (≈ 18.1 µM) | 17.4 | 4000 | 8 (≈ 9.04 µM) | 8 (≈ 9.04 µM) | 76.7 | 14.9 | 80.9 | 32 (≈ 36.2 µM) | Activity [16]: 5.6%; Activity [17]: 35.3%; Activity [18]: 43%; Activity [19]: 42.8%; Activity [20]: 32.8%; Activity [21]: 89.5%
C[C@@H]1NC(=O)[C@@H](NC(=O)[C@H](C)NC(=O)[C@@H](NC(=O)[C@H](CCCN)NC(=O)C#Cc2ccc(-c3ccccc3)cc2)[C@@H](C)O)Cc2cn(nn2)CCO[C@@H]2C[C@@H]3OB1O[C@@H]3C2 | 106 | > 64 | 58.2 | 17.8 | > 64 | 227 | 89.3 | 98.2 | 103 | > 64 | > 64 | > 64 | 0.01 | 28200 | > 64 | > 64 | 99 | 13.5 | 97.1 | 32 (≈ 38.8 µM) | Activity [16]: 6.8%; Activity [17]: 25.8%; Activity [18]: 30%; Activity [19]: 73.1%; Activity [20]: 22.5%
CCCCCCc1ccc(-c2nc3cc(C(=O)N[C@@H](CCCN)C(=O)N[C@H](C(=O)N[C@@H](C)C(=O)N[C@H]4Cc5cn(nn5)CCO[C@@H]5C[C@@H]6OB(O[C@@H]6C5)[C@H](C)NC4=O)[C@@H](C)O)ccc3[nH]2)cc1 | 92.8 | 64 (≈ 69.1 µM) | 7.2 | 2.8 | > 64 | 29 | 40.6 | 63.2 | 100 | > 64 | 64 (≈ 69.1 µM) | 64 (≈ 69.1 µM) | 0.5 | 24400 | 16 (≈ 17.3 µM) | 64 (≈ 69.1 µM) | 86.3 | -0.1 | 88.3 | 4 (≈ 4.32 µM) | Activity [16]: 6.3%; Activity [17]: 8.6%; Activity [18]: 6.8%; Activity [19]: 16.5%; Activity [20]: 5.4%
C[C@@H]1NC(=O)[C@@H](NC(=O)[C@H](C)NC(=O)[C@@H](NC(=O)[C@H](CCCN)NC(=O)c2ccc(-c3ccccc3)cc2)[C@@H](C)O)Cc2cn(nn2)CCO[C@@H]2C[C@@H]3OB1O[C@@H]3C2 | 94.6 | > 64 | 26.4 | 9.9 | > 64 | 72 | 68.9 | 83.8 | 100 | > 64 | > 64 | > 64 | 0.2 | > 64000 | > 64 | > 64 | 88.3 | 9.7 | 84.9 | > 64 | Activity [16]: 7.2%; Activity [17]: 11.8%; Activity [18]: 12%; Activity [19]: 48.6%; Activity [20]: 10.6%
